ChEMBL document CHEMBL3272325, “Structure-activity relationships of dimeric Catharanthus alkaloids. 1. Deacetylvinblastine amide (vindesine) sulfate” (J Med Chem, 1978)

Key:
P388 [1] = assay: Antitumor activity against mouse P388 cells allografted in mouse assessed as increase in life span at 0.27 mg/kg/day, ip administered from day 1 to day 9 relative to untreated control; assay type: functional; settings: route intraperitoneal
Method in brief: (§1)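 P388 ascites implanted ip in mice, 10 animals per group. Sulfate salts given ip either daily on days 1-9 or as a single dose on day 1. Median life span was calculated using all deaths and survivors. Percent increase in life span was taken over untreated controls. The highest nontoxic dose was noted.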

[2] = Toxicity in ip dosed mouse allografted with mouse p388 cells administered from day 1 to day 9; assay type: organism-based; settings: in vivo, read-out: MNTD; method in brief: as §1
B16 [3] = assay: Antitumor activity against mouse B16 cells allografted in C57Bl/6 mouse assessed as mean survival time at 0.9 mg/kg/day, ip administered on day 5, 9 and 13 (reference value: 21.5 days); settings: route intraperitoneal
P388 [4] = assay: Antitumor activity against mouse P388 cells allografted in mouse assessed as increase in life span at 13.5 mg/kg/day, ip after 1 day; assay type: functional; settings: 24 h, route intraperitoneal
B16 [5] = assay: Antitumor activity against mouse B16 cells allografted in C57Bl/6 mouse assessed as increase in life span at 0.9 mg/kg/day, ip administered on day 5, 9 and 13 measured for 61 days relative to control; assay type: functional; settings: route intraperitoneal
Method in brief: (§2)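 C57BL/6 mice implanted ip with 0.5 mL of B16 melanoma brei. Alkaloid sulfate salts given ip on days 1, 5, 9 or on days 5, 9, 13. Percent increase in life span measured against controls; experiment ended at 61 days.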

B16 [6] = assay: Antitumor activity against mouse B16 cells allografted in B6D2F1 mouse assessed as increase in life span at 1.8 mg/kg/day, ip administered on day 5, 9 and 13 measured for 56 days relative to untreated control; assay type: functional; settings: route intraperitoneal
Method in brief: (§3)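 Male B6D2F1 mice implanted ip on day 0 with 0.25 mL of a 20% (w/v) B16 melanoma brei. Alkaloid sulfate salts given ip on days 1, 5, 9 or on days 5, 9, 13, groups of 10, against 30 untreated controls. Read-outs: median survival time with range of individual deaths, and percent increase in life span, with survivors counted on day 56.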

B16 [7] = assay: Antitumor activity against mouse B16 cells allografted in B6D2F1 mouse assessed as mean survival time at 3 mg/kg/day, ip administered on day 5, 9 and 13 (reference value: 20.0 days); assay type: functional; settings: route intraperitoneal; method in brief: as §3
B16 [8] = assay: Antitumor activity against mouse B16 cells allografted in C57Bl/6 mouse assessed as increase in life span at 0.9 mg/kg/day, ip administered on day 1, 5 and 9 measured for 61 days relative to control; assay type: functional; settings: route intraperitoneal; method in brief: as §2
B16 [9] = assay: Antitumor activity against mouse B16 cells allografted in B6D2F1 mouse assessed as mean survival time at 0.389 mg/kg/day, ip administered on day 1, 5 and 9 (reference value: 20.0 days); assay type: functional; settings: route intraperitoneal; method in brief: as §3
P388 [10] = assay: Antitumor activity against mouse P388 cells allografted in mouse assessed as increase in life span at 9 mg/kg/day, ip after 1 day; assay type: functional; settings: 24 h, route intraperitoneal; method in brief: as §1
B16 [11] = assay: Antitumor activity against mouse B16 cells allografted in B6D2F1 mouse assessed as mean survival time at 0.648 mg/kg/day, ip administered on day 5, 9 and 13 (reference value: 20.0 days); assay type: functional; settings: route intraperitoneal; method in brief: as §3
[12] = Antitumor activity against mouse P1534(J) cells allografted in mouse assessed as tumor growth inhibition at 0.2 mg/kg/day, ip administered from day 1 to day 9 relative to unreated control; assay type: functional; settings: P1534J, route intraperitoneal, read-out: TGI
Method in brief: (§4)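 P1534(J) leukemia implanted subcutaneously in mice. Sulfate salts given ip daily on days 1-9. Read-out was percent inhibition of tumor growth relative to untreated controls. The highest nontoxic dose was recorded.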

[13] = Antitumor activity against mouse Gardner lymphosarcoma cell allografted in mouse at 0.2 to 0.3 mg/kg/day, ip; assay type: functional; settings: route intraperitoneal
Method in brief: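 Ridgeway osteogenic sarcoma and Gardner lymphosarcoma in mice, with sulfate salts given ip daily on days 1-9. Tumor growth inhibition versus controls scored in bands: +++ = 75-100%, ++ = 50-75%, ± = under 25%.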

B16 [14] = assay: Antitumor activity against mouse B16 cells allografted in B6D2F1 mouse assessed as mean survival time at 0.648 mg/kg/day, ip administered on day 1, 5 and 9 (reference value: 20.0 days); assay type: functional; settings: route intraperitoneal; method in brief: as §3
B16 [15] = assay: Antitumor activity against mouse B16 cells allografted in B6D2F1 mouse assessed as increase in life span at 0.648 mg/kg/day, ip administered on day 5, 9 and 13 measured for 56 days relative to untreated control; assay type: functional; settings: route intraperitoneal; method in brief: as §3
B16 [16] = assay: Antitumor activity against mouse B16 cells allografted in B6D2F1 mouse assessed as mean survival time at 1.8 mg/kg/day, ip administered on day 5, 9 and 13 (reference value: 20.0 days); assay type: functional; settings: route intraperitoneal; method in brief: as §3
Rhesus monkey = assay: Neurotoxicity in iv dosed monkey assessed as peripheral neuropathy; assay type: toxicity, organism-based, Macaca mulatta; settings: in vivo
B16 [17] = assay: Antitumor activity against mouse B16 cells allografted in B6D2F1 mouse assessed as mean survival time at 1.08 mg/kg/day, ip administered on day 1, 5 and 9 (reference value: 20.0 days); assay type: functional; settings: route intraperitoneal; method in brief: as §3
P388 [18] = assay: Antitumor activity against mouse P388 cells allografted in mouse assessed as increase in life span at 0.10 mg/kg/day, ip administered from day 1 to day 9 relative to untreated control; assay type: functional; settings: route intraperitoneal; method in brief: as §1
[19] = Antitumor activity against mouse P1534(J) cells allografted in mouse assessed as tumor growth inhibition at 0.25 mg/kg/day, ip administered from day 1 to day 9 relative to unreated control; assay type: functional; settings: P1534J, route intraperitoneal, read-out: TGI
Method in brief: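 P1534(J) leukemia implanted subcutaneously in mice; sulfate salts given ip on days 1-9. Read-out is percent inhibition of tumor growth versus untreated controls.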

P388 [20] = assay: Antitumor activity against mouse P388 cells allografted in mouse assessed as increase in life span at 2.7 mg/kg/day, ip after 1 day; assay type: functional; settings: 24 h, route intraperitoneal; method in brief: as §1
[21] = Toxicity in ip dosed mouse allografted with mouse p388 cells after 1 day; assay type: organism-based; settings: in vivo, read-out: MNTD; method in brief: as §1
P388 [22] = assay: Antitumor activity against mouse P388 cells allografted in mouse assessed as increase in life span at 1.8 mg/kg/day, ip after 1 day; assay type: functional; settings: 24 h, route intraperitoneal; method in brief: as §1
B16 [23] = assay: Antitumor activity against mouse B16 cells allografted in B6D2F1 mouse assessed as increase in life span at 0.389 mg/kg/day, ip administered on day 5, 9 and 13 measured for 56 days relative to untreated control; assay type: functional; settings: route intraperitoneal; method in brief: as §3
B16 [24] = assay: Antitumor activity against mouse B16 cells allografted in B6D2F1 mouse assessed as increase in life span at 3 mg/kg/day, ip administered on day 5, 9 and 13 measured for 56 days relative to untreated control; assay type: functional; settings: route intraperitoneal; method in brief: as §3
Gallus gallus = assay: Neurotoxicity in iv dosed chicken assessed as neuromuscular disturbance by measuring loss of balance; assay type: organism-based; settings: in vivo
[25] = Toxicity in ip dosed mouse allografted with mouse P1534(J) cells administered from day 1 to day 9; assay type: organism-based; settings: in vivo, read-out: MNTD; method in brief: as §4
[26] = Acute toxicity in ip dosed mouse; assay type: organism-based; settings: in vivo
B16 [27] = assay: Antitumor activity against mouse B16 cells allografted in B6D2F1 mouse assessed as mean survival time at 0.389 mg/kg/day, ip administered on day 5, 9 and 13 (reference value: 20.0 days); assay type: functional; settings: route intraperitoneal; method in brief: as §3
B16 [28] = assay: Antitumor activity against mouse B16 cells allografted in B6D2F1 mouse assessed as increase in life span at 3 mg/kg/day, ip administered on day 1, 5 and 9 measured for 56 days relative to untreated control; assay type: functional; settings: route intraperitoneal; method in brief: as §3

Structure (SMILES): CC[C@]1(O)C[C@@H]2CN(CCc3c([nH]c4ccccc34)[C@@](C(=O)OC)(c3cc4c(cc3OC)N(C)[C@H]3[C@@](O)(C(N)=O)[C@H](O)[C@]5(CC)C=CCN6CC[C@]43[C@@H]65)C2)C1.O=S(=O)(O)O [VINDESINE SULFATE]
- ILS at 0.27 mg/kg/day (P388 [1]): 172%
- MTD [2]: 0.9 mg/kg/day
- MST (B16 [3]): 38.3 days
- ILS at 13.5 mg/kg/day (P388 [4]): 231%
- ILS at 0.9 mg/kg/day (B16 [5]): 78%
- ILS at 1.8 mg/kg/day (B16 [6]): 90%
- MST (B16 [7]): 29.5 days
- ILS at 0.9 mg/kg/day (B16 [8]): 60%
- MST (B16 [9]): 37 days
- ILS at 9 mg/kg/day (P388 [10]): 190%
- MST (B16 [11]): 27 days
- inhibition in vivo at 0.2 mg/kg/day [12]: 74%
- TGI [13]: 75%
- MST (B16 [14]): 35 days
- ILS at 0.648 mg/kg/day (B16 [15]): 35%
- MST (B16 [16]): 39 days
- Activity (Rhesus monkey): Non-toxic
- MST (B16 [17]): 42 days
- ILS at 0.1 mg/kg/day (P388 [18]): 109%
- inhibition in vivo at 0.25 mg/kg/day [19]: 100%
- ILS at 2.7 mg/kg/day (P388 [20]): 95%
- MTD at 24 h [21]: 13.5 mg/kg/day
- ILS at 1.8 mg/kg/day (P388 [22]): 54%
- ILS at 0.389 mg/kg/day (B16 [23]): 25%
- ILS at 3 mg/kg/day (B16 [24]): 48%
- Activity (Gallus gallus): Non-toxic
- MTD [25]: 0.25 mg/kg/day
- LD50 [26]: 6.3 mg/kg
- MST (B16 [27]): 25 days
- ILS at 3 mg/kg/day (B16 [28]): 138%
